From ChEMBL document CHEMBL1649278, “Characterization of a new metallo-beta-lactamase gene, bla(NDM-1), and a novel erythromycin esterase gene carried on a unique genetic structure in Klebsiella pneumoniae sequence type 14 from India” (2009) come the findings set out here.

In brackets after ≈: the same amount, converted by molar mass.

Experiment [1] relates to Klebsiella pneumoniae. Nature of the experiment: Activity of Klebsiella pneumoniae 05-560 beta-lactamase IMP1 by spectrophotometry.
The subject of experiment [2] is Escherichia coli. Nature of the experiment: Antibacterial activity against Escherichia coli J53 harboring beta-lactamase NDM-1 by Etest method. The class given is functional. In a few lines: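 Transconjugant of E. coli J53 recipient, mated with donor on blood agar without selection for 18 h. Selected on MacConkey agar with sodium azide (100 μg/ml) plus ceftazidime (8 μg/ml). Transfer confirmed by indole test and PCR for the MBL gene. Susceptibility read by Etest.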

Experiment [3] has as its system Escherichia coli. Nature of the experiment: Antibacterial activity against Escherichia coli TOP10 harboring beta-lactamase NDM-1 by Etest method. In kind it is functional. In a few lines: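 Fragments from BamHI, EcoRI or HindIII digests of K. pneumoniae 05-506 DNA were cloned into vector pK18 and electroporated into E. coli TOP10. Transformants were selected on LB agar with X-gal (30 μg/ml), ceftazidime (6 μg/ml) and kanamycin (25 μg/ml). Susceptibility read by Etest.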

Experiment [4] has as its system Klebsiella pneumoniae. The experiment is described as follows: Ratio of Kcat to Km for Klebsiella pneumoniae 05-560 beta-lactamase IMP1.
Experiment [5] relates to Escherichia coli. Nature of the experiment: Antibacterial activity against Escherichia coli NF-NDM-1 by Etest method. In kind it is functional.
Experiment [6] has as its system Klebsiella pneumoniae. Nature of the experiment: Antibacterial activity against Klebsiella pneumoniae 05-560 by Etest method. The class given is functional.
Experiment [7] has as its system Escherichia coli. Nature of the experiment: Antibacterial activity against Escherichia coli J53 by Etest method. In kind it is functional.
In experiment [8] the test system is Escherichia coli. Nature of the experiment: Antibacterial activity against Escherichia coli TOP10 by Etest method. In kind it is functional.

Usually Km stands for the concentration of substrate that gives half-maximal velocity. Usually kcat stands for the number of substrate molecules converted per active site and unit of time at saturation. What is called MIC is the smallest concentration in the dilution series that meets the test's criterion for growth inhibition. Higher therefore signals a need for much substance. One may read the kcat/Km as the second-order rate constant that governs catalysis at low substrate concentration. With `CO/N=C(\C(=O)N[C@@H]1C(=O)N2C(C(=O)[O-])=C(C[N+]3(C)CCCC3)CS[C@H]12)c1csc(N)n1`, the Km in the experiment on Klebsiella pneumoniae [1] is 11 µM. Further, in the experiment on Klebsiella pneumoniae [1], the kcat was determined as 7 s⁻¹. Moreover, the minimum inhibitory concentration (MIC) in the experiment with Escherichia coli [2] was 24 µg/mL (≈ 49.9 µM); in the experiment on Escherichia coli [3], 8 µg/mL (≈ 16.6 µM); against Escherichia coli [5], 24 µg/mL (≈ 49.9 µM); in the experiment on Klebsiella pneumoniae [6], over 256 µg/mL. Further, the kcat/Km in the experiment on Klebsiella pneumoniae [4] was found to be 660000 M⁻¹ s⁻¹.
As to `CC1(C)S[C@@H]2[C@H](NC(=O)Cc3ccccc3)C(=O)N2[C@H]1C(=O)O`, in the experiment on Klebsiella pneumoniae [1], the Km was determined as 520 µM and the kcat is 320 s⁻¹. The kcat/Km in the experiment with Klebsiella pneumoniae [4] amounted to 620000 M⁻¹ s⁻¹.
Take `CC(=O)OCC1=C(C(=O)O)N2C(=O)[C@@H](NC(=O)Cc3cccs3)[C@H]2SC1` [CEPHALOTHIN]: the Km in the experiment with Klebsiella pneumoniae [1] is 21 µM. The kcat with Klebsiella pneumoniae [1] is 48 s⁻¹. Moreover, the MIC against Escherichia coli [2] is over 256 µg/mL; in the experiment with Escherichia coli [3], over 256 µg/mL; in the experiment with Escherichia coli [7], 4 µg/mL (≈ 10.1 µM); in the experiment with Escherichia coli [5], over 256 µg/mL; against Klebsiella pneumoniae [6], over 256 µg/mL; against Escherichia coli [8], 8 µg/mL (≈ 20.2 µM). In the experiment with Klebsiella pneumoniae [4], the kcat/Km was 2.4e+06 M⁻¹ s⁻¹.
On to `CC1(C)S[C@@H]2[C@H](NC(=O)[C@H](N)c3ccccc3)C(=O)N2[C@H]1C(=O)O` [AMPICILLIN], for which the Km with Klebsiella pneumoniae [1] was determined as 200 µM. In the experiment on Klebsiella pneumoniae [1], the kcat worked out at 950 s⁻¹. The MIC with Escherichia coli [2] was over 256 µg/mL; in the experiment with Escherichia coli [3] it was over 256 µg/mL; in the experiment with Escherichia coli [7], 4 µg/mL (≈ 11.4 µM); in the experiment with Escherichia coli [5], over 256 µg/mL; against Klebsiella pneumoniae [6], over 256 µg/mL; against Escherichia coli [8], 12 µg/mL (≈ 34.3 µM). The kcat/Km in the experiment on Klebsiella pneumoniae [4] worked out at 4.8e+06 M⁻¹ s⁻¹.
Take `C[C@@H](O)[C@H]1C(=O)N2C(C(=O)O)=C(S[C@@H]3CN[C@H](C(=O)N(C)C)C3)[C@H](C)[C@H]12` [MEROPENEM]: the MIC against Escherichia coli [2] is over 32 µg/mL; against Escherichia coli [3] it was 12 µg/mL (≈ 31.3 µM); in the experiment on Escherichia coli [7] it was 0.064 µg/mL (≈ 0.167 µM); against Escherichia coli [5], over 32 µg/mL; with Klebsiella pneumoniae [6], over 256 µg/mL; in the experiment with Escherichia coli [8] it was 0.064 µg/mL (≈ 0.167 µM).
`CCN1CCN(C(=O)N[C@@H](C(=O)N[C@@H]2C(=O)N3[C@@H]2SC(C)(C)[C@@H]3C(=O)O)c2ccccc2)C(=O)C1=O` [PIPERACILLIN]: the MIC is over 256 µg/mL in the experiment with Escherichia coli [2]; 1 µg/mL (≈ 1.93 µM) in the experiment with Escherichia coli [7]; over 256 µg/mL with Escherichia coli [5]; over 256 µg/mL in the experiment on Klebsiella pneumoniae [6]; 0.5 µg/mL (≈ 0.966 µM) against Escherichia coli [8].
As to `CO/N=C(\C(=O)N[C@@H]1C(=O)N2C(C(=O)O)=C(COC(N)=O)CS[C@H]12)c1ccco1` [CEFUROXIME], the MIC was over 256 µg/mL in the experiment on Escherichia coli [2]; over 256 µg/mL in the experiment with Escherichia coli [3]; 8 µg/mL (≈ 18.9 µM) in the experiment on Escherichia coli [7]; over 256 µg/mL in the experiment with Escherichia coli [5]; over 256 µg/mL against Klebsiella pneumoniae [6]; 8 µg/mL (≈ 18.9 µM) in the experiment on Escherichia coli [8].
Turning to `C[C@@H](O)[C@H]1C(=O)N2C(C(=O)O)=C(S[C@@H]3CN[C@H](C(=O)Nc4cccc(C(=O)O)c4)C3)[C@H](C)[C@H]12`, the MIC in the experiment on Escherichia coli [2] was over 32 µg/mL; in the experiment on Escherichia coli [3] it was 24 µg/mL (≈ 50.5 µM); in the experiment on Escherichia coli [7], 0.5 µg/mL (≈ 1.05 µM); against Escherichia coli [5], over 32 µg/mL; in the experiment with Klebsiella pneumoniae [6], over 256 µg/mL; in the experiment with Escherichia coli [8] it was 0.125 µg/mL (≈ 0.263 µM).
